Each block holds one compound with its values, some of them ahead of it. Active and inactive are the calls of the source. The rule behind the calls is not given here.
Columns and labels:
[1] = Cytotoxicity against human HS-Sultan cells assessed as cell viability at 100 ug/ml after 72 hrs by MTT assay; format: functional; settings: read-out: Activity
[2] = test system: HUVEC; experiment: Antiangiogenic activity against VEGF-induced HUVEC assessed as tube joint at 100 uM after 11 days after 11 days by BCIP/NBT visualization assay; format: functional, cell-based; settings: Homo sapiens
How it was run: (§1)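 HUVECs co-cultured with fibroblasts (angiogenesis kit) grown with test drug at 30 or 100 μM plus VEGF-A 10 ng/ml for 11 days. Fixed in 70% ethanol, then mouse anti-human CD31 (1:4000, 1 h, 37 °C) and AP-conjugated goat anti-mouse IgG (1:500, 1 h, 37 °C), developed with BCIP/NBT. Mean ± S.E.M.; VEGF n = 9, VEGF + compound n = 3; Dunnett's test versus VEGF.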

[3] = test system: IM-9; experiment: Cytotoxicity against human IM9 cells assessed as cell viability at 100 ug/ml after 72 hrs by MTT assay; format: functional; settings: IM-9, 72 h, read-out: Activity
[4] = test system: HUVEC; experiment: Antiangiogenic activity against VEGF-induced HUVEC assessed as tube length at 100 uM after 11 days after 11 days by BCIP/NBT visualization assay; format: functional, cell-based; settings: Homo sapiens; how it was run: as §1
[5] = test system: MCF7; experiment: Cytotoxicity against human MCF7 cells assessed as cell viability at 100 ug/ml after 72 hrs by MTT assay; format: functional; settings: MCF7, 72 h, read-out: Activity
[6] = test system: HUVEC; experiment: Antiangiogenic activity against VEGF-induced HUVEC assessed as tube area at 100 uM after 11 days by BCIP/NBT visualization assay; format: functional, Homo sapiens; how it was run: as §1
[7] = test system: KB; experiment: Cytotoxicity against human KB cells assessed as cell viability at 100 ug/ml after 72 hrs by MTT assay; format: functional; settings: read-out: Activity
[8] = test system: HUVEC; experiment: Antiangiogenic activity against VEGF-induced HUVEC assessed as tube path at 100 uM after 11 days after 11 days by BCIP/NBT visualization assay; format: functional, cell-based; settings: Homo sapiens; how it was run: as §1
[9] = Stability assessed as half life at pH 6.24; format: physicochemical; settings: buffer
[10] = Stability assessed as half life at pH 7.23; format: physicochemical; settings: buffer
[11] = Stability assessed as half life at pH 8.78; format: physicochemical; settings: buffer

Structure (SMILES): O=C1CCC(N2C(=O)c3ccccc3C2=O)C(=O)N1 (racemic) [THALIDOMIDE]
viability at 100 µg/mL [1]: 85.9%
Activity [2]: inactive
viability at 100 µg/mL [3]: 107%
Activity [4]: inactive
viability at 100 µg/mL [5]: 86.5%
Activity [6]: <60%
viability at 100 µg/mL [7]: 92.2%
Activity [8]: inactive

half-life [9]: 27.8 h
half-life [10]: 5.1 h
half-life [11]: 2.6 h
Structure (SMILES): O=C1CC[C@H](N2C(=O)c3ccccc3C2=O)C(=O)N1
viability at 100 µg/mL [1]: 88.6%
viability at 100 µg/mL [3]: 93.5%
viability at 100 µg/mL [5]: 81.3%
Activity [6]: <60%
viability at 100 µg/mL [7]: 95.6%

Structure (SMILES): O=C1CC[C@@H](N2C(=O)c3ccccc3C2=O)C(=O)N1
viability at 100 µg/mL [1]: 75.6%
Activity [2]: inactive
viability at 100 µg/mL [3]: 87.1%
Activity [4]: inactive
viability at 100 µg/mL [5]: 89.8%
Activity [6]: >70%
viability at 100 µg/mL [7]: 96.9%
Activity [8]: inactive

Reference: ChEMBL document CHEMBL1151853, “Synthesis, configurational stability and stereochemical biological evaluations of (S)- and (R)-5-hydroxythalidomides” (Bioorg Med Chem Lett, 2009)
